Source: PubChem BioAssay (several laboratories)
SENP6 inh – SENP6 protease inhibitors, primary screen, biochemical, luminescence, uHTS. Sentrin-specific protease 6 (Homo sapiens), Q9GZR1. Recombinant SENP6 catalytic domain, aminoluciferin luminescence. inhibition, % at 10 µM. hit rate 1.8% among 330,000;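 active means inhibition above about 50% at the single tested dose, limit read from the data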;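 further: plate controls were DMSO wells with enzyme for no effect and DMSO wells lacking enzyme for full effect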
SENP7 block – SENP7 protease inhibitors, primary screen, biochemical, luminescence, uHTS; AID 434973, 2010; Sentrin-specific protease 7 (Homo sapiens), Q9BQF6; hit rate 1.5% among 330,000; recombinant SENP7, Z-RLRGG-aminoluciferin luminescence, 40 min; inhibition, % at 5 µM;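 active means inhibition above about 50% at the single test dose, limit read from the data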;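 further: plate controls were DMSO with enzyme for no effect and no enzyme buffer wells for full effect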
Target sequence (Q9BQF6 706-1050 limits assumed): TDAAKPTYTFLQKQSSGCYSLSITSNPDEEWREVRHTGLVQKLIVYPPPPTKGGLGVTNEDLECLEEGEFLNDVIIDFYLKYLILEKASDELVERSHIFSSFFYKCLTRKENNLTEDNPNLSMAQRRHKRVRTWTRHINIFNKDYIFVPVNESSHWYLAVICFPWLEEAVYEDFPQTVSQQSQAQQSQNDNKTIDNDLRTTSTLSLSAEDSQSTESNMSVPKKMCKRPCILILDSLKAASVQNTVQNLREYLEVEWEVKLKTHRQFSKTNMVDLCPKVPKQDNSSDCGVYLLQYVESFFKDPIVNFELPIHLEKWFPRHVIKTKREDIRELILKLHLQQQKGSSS
UCH37 DUB inh – inhibitors of human UCH37 deubiquitinase, primary screen, biochemical, Ub-AMC cleavage, fluorescence | Ubiquitin carboxyl-terminal hydrolase isozyme L5 (Homo sapiens), Q9Y5K5 | purified proteasome/UCH37 | inhibition, % (test concentration not listed) | hit rate 0.33% among 330,000;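 active means mean inhibition over replicate wells above about 20%, limit read from the data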;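 further: 0% = compound-free wells with enzyme and 100% = wells lacking proteasome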
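Signal – fluorescence, ex 355 nm, em 460 nm · System – Proteasome-bound UCH37 · Input – 0.15 nM proteasome as dispensed · Timing – 30 min preincubation with enzyme, 25 min cleavage at room temperature · Read-out basis – percent inhibition of cleavage signal versus uninhibited and no-proteasome wells · Medium – Tris-HCl pH 7.4 with ATP-MgCl2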
SENP1 inh – human SENP1 catalytic domain inhibitors, primary screen, biochemical, FRET, uHTS | hit rate 0.21% among 360,000 | recombinant SENP1 catalytic domain, CyPet-SUMO1-YPet FRET cleavage | inhibition, % at 10 µM | Sentrin-specific protease 1 (Homo sapiens), Q9P0U3;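 active means inhibition at least 30% at 10 µM, raw YFP signal under a set limit, fluorescence ratio 0.5 to 1.5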;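 further: 0% = enzyme with DMSO and 100% = no enzyme wells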
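Assay system – human recombinant His6-tagged SENP1 catalytic domain enzyme · Input – SENP1 enzyme, 20 pM final · Buffer or medium – Tris pH 8 buffer plus EDTA, NaCl, BME, BSA, NP40, catalase · Schedule – 50 min reaction at room temperature · Technique – FRET read of cyan and yellow fluorescence · Control set – no-enzyme wells low, DMSO-plus-enzyme wells high control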
SENP8 block-1 – human SENP8 protease inhibitors, primary screen, biochemical, fluorescence, Nedd8 protein substrate, uHTS. Sentrin-specific protease 8 (Homo sapiens), Q96LD8. recombinant SENP8. inhibition, % at 20 µM. hit rate 0.64% among 360,000; in the data active means inhibition mostly above about 40%, no sharp cut-off; inactive means mostly below about 27%
Target sequence (Q96LD8 whole entry, looked up): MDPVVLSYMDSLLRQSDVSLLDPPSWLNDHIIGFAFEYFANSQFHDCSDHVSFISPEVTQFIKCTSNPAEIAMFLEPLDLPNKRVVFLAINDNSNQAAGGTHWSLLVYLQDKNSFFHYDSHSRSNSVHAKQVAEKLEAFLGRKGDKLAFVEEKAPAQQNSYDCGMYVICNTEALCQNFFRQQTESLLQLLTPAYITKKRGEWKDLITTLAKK
SENP8 block-2 – SENP8 protease inhibitors, primary screen, biochemical, luminescence; Sentrin-specific protease 8 (Homo sapiens), Q96LD8; purified SENP8, Z-RLRGG-aminoluciferin cleavage; inhibition, % at 10 µM; hit rate 1.2% among 330,000; AID 2540, 2010; in the data active means inhibition above about 50%
SENP8 conf – human SENP8 protease inhibitors, confirmation, biochemical, Nedd8 protein substrate, single concentration; AID 624319, 2012; inhibition, % at 25 µM; purified SENP8, Nedd8-AMC/pro-Nedd8 cleavage fluorescence, 30 min; hit rate 15% among 1,400; shares compounds with SENP8 block-1; in the data active means inhibition mostly above about 39%, no sharp cut-off; inactive means mostly below about 34%
* marks the source's active call; other numbers are inactive results; / = no result shown. Shown are actives, neighbours in structure and some others; about 2.6% of the full set was active somewhere.

SMILES	SENP6 inh	SENP7 block	UCH37 DUB inh	SENP1 inh	SENP8 block-1	SENP8 block-2	SENP8 conf
CCN(CC)c1ccc(C(=O)OCC(=O)Nc2ncccn2)cc1	1	6	3	1	-44	2	/
CCC(C)N=C1SCC(C)(C=NO)S1 (stereo not drawn)	/	/	2	/	/	/	/
Cc1c(C=Nn2cnnc2)c2ccccc2n1CCOc1ccccc1	/	/	-1	/	/	/	/
COc1ccc(NS(=O)(=O)NC(=O)c2c(C)n(C)c3ccccc23)cc1	-10	-14	1	-2	39*	-5	14
Cc1n[nH]c(C)c1CCC(=O)NN=Cc1cccc([N+](=O)[O-])c1	/	/	2	/	/	/	/
CCN(CC)S(=O)(=O)c1cccc(C(=O)NCCCn2ccnc2)c1	3	-4	2	2	42*	0	17
COc1cc(C=NNC(=O)Nc2cccc3nsnc23)cc(OC)c1OC	/	/	-14	/	/	/	/
Cc1ccc(C(=O)N/N=C/c2ccc([N+](=O)[O-])s2)cc1	6	12	/	-4	44*	7	24
O=C(COC(=O)c1ccc[nH]c1=O)c1ccc(Cl)s1	-16	-14	-1	-1	14	-11	/
CCOC(=O)C1=C(c2ccccc2)NC(=O)NC1c1cc(OC)c(OC)c(OC)c1 (stereo not drawn)	-12	-7	5	-1	-2	-22	/
COc1cc(OC)cc(C(=O)O/N=C(\N)c2ccccn2)c1	-4	-2	-1	5	8	-2	/
CCOC(=O)c1c(NN=Cc2cccnc2)n[nH]c1C	/	/	10	/	/	/	/
S=c1[nH]c(-c2ccccc2)cn1N=Cc1cccc2ccccc12	/	/	3	/	/	/	/
CN1CCN(Cc2nc3ccccc3c(=O)n2Cc2nc(-c3ccc([N+](=O)[O-])cc3)cs2)CC1	0	-7	6	4	47*	-4	17
C/C(=N\NC(=O)c1ccccn1)c1ccc(Cl)cc1	42	26	/	2	55*	41	6
N/C(=N\OC(=O)Nc1ccc(Cl)cc1)c1ncc(C(F)(F)F)cc1Cl	-22	5	3	1	20	-5	/
O=C(CN1CCN(C(=O)N2CCOCC2)CC1)Nc1ccc(Br)cc1	-12	4	1	1	41*	-7	12
Cc1ccc(N2C(=O)[C@@H]3[C@H](C2=O)C2c4ccccc4C=CN2[C@@H]3C(=O)c2ccco2)cc1 (stereo partly drawn)	/	/	4	-25	49*	/	89*
CCCCN(CC)c1nc(N)c(C#N)c(CC#N)c1C#N	22	6	-1	-30	-137	6	/
Cc1ccc(C(=O)C(C)OC(=O)CCN=C2NS(=O)(=O)c3ccccc32)cc1 (stereo not drawn)	-13	1	4	1	46*	-8	-4
C[n+]1cccc2cccc([O-])c21	/	/	4	2	96*	/	58*
CCC(NC(=S)NCc1ccccc1)C(=O)O (stereo not drawn)	1	0	2	2	48*	-1	35
COc1cc(C=NNC(=O)CC#N)ccc1OC/C=C/c1ccccc1	/	/	-4	/	/	/	/
O=C(CCO)c1ccc(O)cc1	-3	-5	3	-1	44*	7	10
O=C(c1cccc2ccccc12)N1CCN(c2ccc([N+](=O)[O-])c(NCc3ccco3)c2)CC1	-9	1	8	6	42*	-3	10
SMILES	SENP6 inh	SENP7 block	UCH37 DUB inh	SENP1 inh	SENP8 block-1	SENP8 block-2	SENP8 conf
O=C(CCCCCNC(=O)N1CCn2c1nc1ccccc12)N[C@H](C(=O)O)c1ccccc1	2	3	1	4	52*	2	20
Cc1ccccc1C(=O)N1CCN(c2ccc([N+](=O)[O-])c(NCc3ccco3)c2)CC1	-10	-7	9	1	53*	-3	26
Cn1cccc1C=NNC(=O)CNc1cccc2ccccc12	/	/	-19	/	/	/	/
O=C(/C=C/c1ccc([N+](=O)[O-])cc1)N1CCN(c2ccccc2F)CC1	-2	1	/	6	18	-4	/
Cc1ccc(S(=O)(=O)NCC2CCCO2)cc1[N+](=O)[O-] (stereo not drawn)	0	-11	-1	1	45*	-14	7
COc1ccc(C2CC(=O)c3c(O)cc(O)cc3O2)cc1O (stereo not drawn)	/	/	/	2	41*	/	8
COc1ccccc1NC(=O)COc1ccc(/C=N/NS(=O)(=O)c2ccc(C)cc2)cc1	-23	-2	/	2	47*	-4	14
Cc1ccc(N(C)S(=O)(=O)c2cccc(C(=O)Nc3nc4ccccc4[nH]3)c2)cc1	-9	3	-13	2	-53	-2	/
COC(=O)c1cnc(Nc2cccc(C(F)(F)F)c2)c([N+](=O)[O-])c1	1	2	3	3	33*	0	16
O=C(Nc1ccc2c(c1)OCO2)c1ccc(Cl)nc1	-3	-2	0	0	12	-7	/
CCOC(=O)NN=C1CC(C)S(=O)(=O)c2ccc(Cl)cc21 (stereo not drawn)	/	/	4	/	/	/	/
CCc1cc([N+](=O)[O-])cc(CC)c1N	3	1	7	2	45*	-1	16
COc1ccc(/C=C/C(=O)NC(=S)N2CCN(c3ccccc3OC)CC2)cc1	-6	-6	7	1	7	3	/
COC(=O)CN1C(=O)S/C(=C/c2ccc(N3CCCCC3)o2)C1=O	-4	-7	9	-22	42*	-14	27
CCOc1ccc(N2Nc3n[nH]c(N)c3N2)cc1	16	-1	15	3	49*	-18	35
O=C(CNC(=O)c1ccco1)NN=Cc1ccc(C(=O)O)cc1	/	/	2	/	/	/	/
COc1ccc(-c2ncncc2-c2csc(C)n2)c(O)c1OC	-12	-11	2	1	27	-4	/
CN1C(=S)SC(N(O)C(=O)Nc2ccccc2)C1(C)C (stereo not drawn)	8	4	1	1	17	5	/
CCN(CC)c1ccc(NC2CC(=O)N(CCc3ccc(OC)cc3)C2=O)cc1 (stereo not drawn)	3	5	4	-14	74*	5	41
Cc1ccc(N=Cc2c(C)[nH]n(-c3ccccc3)c2=O)nc1	-7	0	5	0	21	-7	/
